Bioassay records deposited in PubChem BioAssay by several laboratories.
SR-BI HDL uptake: inhibitors of SR-BI mediated HDL lipid uptake, primary screen, ldlA[mSR-BI] cells, fluorescence, single point. ldlA[mSR-BI] CHO cells, DiI-HDL uptake fluorescence, 3 h. actives 0.96% (n = 320,000). inhibition, % at 12.5 µM. AID 488896, 2010. Scavenger receptor class B member 1 (Mus musculus), Q61009;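 active = mean replicate inhibition of at least 70% and a set share of replicates each scoring 70 or more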;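 note: 0% = median of neutral control wells and 100% = median of positive control wells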
ANO1 block: TMEM16A chloride channel inhibitors, primary screen, cell-based, HTS; actives 1.2% (n = 310,000); normalized B-score (activity score, 25-100; higher = stronger inhibition) at 10 µM; HEK293 TMEM16A/YFP iodide influx fluorescence, ionomycin; AID 588511, 2011;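 active = ratio plate-corrected score three or more library SD toward inhibition, starting fluorescence score within five deviations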;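 note: score derived from kinetic fluorescence span divided by baseline fluorescence per well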
TMEM16A act: TMEM16A chloride channel activators or potentiators, primary screen, cell-based, HTS. Anoctamin-1 (Mus musculus), Q8BHY3. HEK293 TMEM16A/YFP-H148Q/I152L, iodide quench fluorescence; hits give low values. actives 0.3% (n = 340,000). B-score at 10 µM;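 active = fluorescence-ratio B-score plate-corrected deviation score at least 3 library SD below zero, with starting fluorescence score within 5 deviations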;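 note: channel opened by trigger with iodide after compound preincubation; score built on the fluorescence ratio of max minus min over baseline; more negative score means more quench and so TMEM16A activation or potentiation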
FID counter: compounds displacing fluorescent DNA intercalator, primary screen, artefact control for HCV NS3 helicase inhibitor project, biochemical, FID fluorescence; DNA fluorescent intercalator displacement; inhibition, % at 7.9 µM; actives 0.17% (n = 290,000); AID 1845, 2009; in the data active = inhibition above about 37%;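 note: 0% = vehicle and 100% = reference compound; higher means more ethidium bromide displaced from hairpin DNA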
Kir21 block: inhibitors of mouse Kir2.1 inward-rectifier potassium channel. Inward rectifier potassium channel 2 (Mus musculus), P35561. HEK293-Kir2.1, FluxOR thallium flux fluorescence; hits give low values. B-score at 10 µM. actives 0.85% (n = 310,000);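 active = fluorescence ratio B-score at or below minus 3 SD of library scores, with starting-brightness B-score within 2 SD, cut at about -4.2 in these data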;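 note: channel flux triggered by added potassium and thallium sulfate stimulus; B-score of peak minus minimum fluorescence over baseline after thallium stimulus; more negative B-score means stronger Kir2.1 block with less thallium influx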
SR-BI uptake up: activators of SR-BI mediated DiI-HDL uptake, primary screen, ldlA[mSR-BI] CHO cells, DiI fluorescence. actives 0.096% (n = 320,000). activation, % at 12.5 µM. 3 h; 100 = double the neutral-control signal;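 active = mean replicate activation of at least 60% and every replicate at or above 60%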;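 note: 0% = median plate neutral-control signal and 100% = twice that signal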
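Test system: SR-BI-overexpressing, LDLR-lacking CHO cells; Medium: Ham's F12 with 0.5% BSA, HEPES 25 mM, pH 7.4; Schedule: 3 h, 37 °C; Technique: bottom-read fluorescence, 550/595 nm.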
TMEM16A reconf: TMEM16A chloride channel inhibitors, confirmation, cell-based, re-confirmation. HEK293 TMEM16A/YFP-H148Q, iodide quench fluorescence; ionomycin added to raise cell calcium. actives 39% (n = 2,300). shares compounds with ANO1 block. inhibition, % at 10 µM. AID 652189, 2013;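 active = mean duplicate percent inhibition, scaled so buffer wells are 0 and the reference blocker 100, over three buffer SD above buffer mean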
HEK293 Ca mobil: calcium mobilization in TMEM16A/YFP HEK293 cells, confirmation, counter-screen for TMEM16A inhibitor project; shares compounds with ANO1 block; calcium response (% of ionomycin), % at 10 µM; Fluo4 calcium mobilization; actives 2% (n = 2,300); AID 652231, 2013;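 active = duplicate-averaged calcium signal over 20% of the ionomycin maximum, relative to buffer baseline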;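 note: each well's signal is peak minus trough fluorescence divided by its pre-addition baseline; 0% = buffer wells and 100% = ionomycin wells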
YFP-HEK293 quench: iodide YFP quench changes in parental YFP-HEK293, counter-screen for TMEM16A inhibitor project, cell-based; shares compounds with ANO1 block; ionomycin; YFP ratio F(max-min)/F0 at 10 µM; 2,300 tested, under 10 active; AID 652233, 2013;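 active = yellow fluorescent protein signal ratio exceeding the buffer control mean by over 5 SD of those controls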;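 note: ratio is mean of duplicate wells from kinetic YFP trace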
ClC-1 rat inh: ClC-1 chloride channel inhibition, selectivity assay for TMEM16A inhibitor project, cell-based, voltage-dependent ClC-1 | CHO ClC-1-YFP, iodide influx fluorescence quench; iodide control reads 0, buffer control 100 | shares compounds with ANO1 block | 2,300 tested, under 10 active | ratio percent, % at 10 µM;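 active = duplicate-mean ratio percent above the mean of iodide-only control wells, which defines zero, plus 5 of their SD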;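 note: higher percent means stronger block of ClC-1 iodide influx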
Numbers without * were called inactive; i = inactive; . = no result shown. In the library only some 3% were active in any assay of this set; here they are far more common.

SMILES	SR-BI HDL uptake	ANO1 block	TMEM16A act	FID counter	Kir21 block	SR-BI uptake up	TMEM16A reconf	HEK293 Ca mobil	YFP-HEK293 quench	ClC-1 rat inh
CCOc1ccc(-c2nc(CSCC(=O)N3CCN(c4cccc(OC)c4)CC3)c(C)o2)cc1	64	100*	i	-15	1.1	-64	26%*	i	-0.91	-14
CCc1ccccc1NC(=O)CCS(=O)(=O)c1ccc(Br)cc1	-1	i	i	-14	-3.4	1	i	i	-0.97	-6
O=C(NCc1ccncc1)C(=O)Nc1nc(C23CC4CC(CC(C4)C2)C3)cs1	-27	100*	i	-20	-0.16	27	18%*	i	-1.1	-19
O=[N+]([O-])c1ccc(-c2nnc(-c3ccccc3)c(N3CCOCC3)n2)cc1	-51	i	i	0	-0.84	51	i	i	-1.2	-14
COC(=O)c1c(NC(=O)c2ccc(OC(C)C)cc2)sc2c1CC(C)(C)NC2(C)C	4	100*	i	19	0.96	-4	i	i	-0.9	-7
FC(F)(F)c1cnc(N2CCCN(C(=S)Nc3ccccc3)CC2)c(Cl)c1	20	100*	i	-13	0.56	-20	33%*	i	-0.85	-8
CCOC(=O)CC(=O)CSc1nc2c(sc(=S)n2-c2ccc(C)c(C)c2)c(=O)[nH]1	-19	25*	.	-33	0.05	19	i	i	-1.1	-12
CC(C)c1ccc(C(=O)Nc2ccc(CN3CCOCC3)cc2)cc1	4	100*	i	6	-2.5	-4	i	i	-1.1	-14
COc1ccc(CN(C(=O)c2oc3ccccc3c2C)C2CCS(=O)(=O)C2)cc1OC (stereo unspecified)	6	i	i	-42	.	-6	.	.	.	.
O=C(Nc1ccccc1OC(F)F)c1cc2c(s1)CCC2	38	i	i	-4	0.03	-38	.	.	.	.
Cc1ccc(S(=O)(=O)NCC(=O)OCC(=O)N2CC(C)OC(C)C2)cc1 (stereo unspecified)	-50	.	i	.	.	50	.	.	.	.
CC1CN(S(=O)(=O)c2cccc(C(=O)OCC(=O)c3cccs3)c2)CC(C)O1 (stereo unspecified)	-11	i	i	-6	-2	11	i	i	-0.9	-12
O=C(Nc1ccc(C(=O)N2CCN(c3ccc(Cl)cc3)CC2)cc1)C1=CSCCO1	4	i	i	-26	-0.31	-4	.	.	.	.
CN(C)Cc1cc(O)c(CN(C)C)cc1O	-7	i	i	2	0.28	7	i	i	-0.86	-6
N#Cc1c(-c2cccc(Br)c2)cc(-c2cccnc2)nc1N	12	25*	i	-6	1.5	-12	25%*	i	-0.99	-9
Clc1ccc(Cn2cnc3ccccc32)cc1	-6	100*	i	-4	1.5	6	23%*	i	-0.81	-15
